Screens deposited in PubChem by several laboratories.
Only some compounds are listed: those with a hit (about 3.7% of all), similar ones and a draw of the others.
Cl transport mod = modulates chloride dependent transport by human KCC2. Q9H2X9. KCC2 cells, thallium flux FluoZin-2 fluorescence. B-score of Tl+ flux slope (higher = more flux/activation; lower = inhibition) at 10 µM. actives 2.2% (n = 190,000);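 active = thallium flux slope and its plate-corrected score both differing from the plate sample mean at a set confidence after two filtering rounds, in either direction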;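 also: slope of fluorescence scaled to starting intensity during 10 to 20 s after thallium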
Arbovirus inh = antivirals against arbovirus infection; arbovirus infection cell-based antiviral screen; AID 1251; inhibition, % at 10 µM; actives 0.37% (n = 200,000); in the data active = inhibition above about 30%
PKD1 inh = inhibitors of human PKD1 kinase | Q15139 | PKD1 kinase fluorescence polarization assay | inhibition, % (test concentration not listed) | actives 0.056% (n = 200,000); in the data active = inhibition above about 50%
MDM2 E3 inh = inhibitors of human Mdm2 E3 ubiquitin ligase; actives 0.11% (n = 210,000); signal enhancement, % at 5 µM; cell-based MDM2 ubiquitination luciferase reporter, 2 h; 0 = plate control, 100 = twice control, blank-subtracted; Q00987;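 active = signal enhancement of 30% or more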;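 also: luminescence tracks abundance of the self-degrading MDM2-luciferase fusion protein; higher signal means inhibition of MDM2 E3 ligase activity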
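Assay system: stable mammalian line carrying autodegrading MDM2–luciferase fusion reporter; Input: 2000 cells in each well; Compound dosing: single-point 5 µM; Schedule: 2 h compound exposure at 37 °C; Signal: SteadyLite luciferase luminescence after 15 min room-temperature reagent incubation; Evaluation: % luminescence enhancement versus blank-corrected plate control mean; Benchmarks: plate controls and plate blanks.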
m-calpain inh = blocks pig calpain II enzyme activity; purified calpain II, fluorogenic peptide substrate, 30 min; actives 0.37% (n = 220,000); AID 1236; inhibition, % at 16 µM;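 active = inhibition above about 50%, limit read from the data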
ROMK primary = human ROMK K+ channel modulation, primary screen; P48048; Tet-inducible ROMK, thallium flux fluorescence; actives lie on both sides; B-score at 10 µM; actives 2% (n = 130,000); AID 1918;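 active = signal ratio slope over the read window, or its plate-corrected B-score, at least 3 SD from the plate mean, either direction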;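 also: B-score of the F/F0 ratio slope over 7 to 12 s after thallium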
ROMK hit retest = human ROMK channel modulation, retest confirmation; shares compounds with ROMK primary; ROMK thallium flux, fluorescence ratio; hits give low values; normalized thallium flux (F/F0 slope) at 10 µM; AID 1917; actives 54% (n = 3,000);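 active = Flux at 10 µM at least 3 SD below or above vehicle control mean in one or both replicates; inconclusive = no clear call, values can overlap the other calls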
The depositor's hits bear a star; i = inactive; ? = inconclusive; nt = not tested or not shown.

SMILES	Cl transport mod	Arbovirus inh	PKD1 inh	MDM2 E3 inh	m-calpain inh	ROMK primary	ROMK hit retest
COc1ccc(-c2csc(NC(=O)/C(N=Nc3ccccc3)=C(\C)O)n2)cc1	nt	0	5	-15	-68	0.0093	nt
CCOc1nc(OCC)c2cnn(C)c2n1	0.052	nt	nt	-3	1	nt	nt
CCNC(=S)N/N=C/c1ccco1	0.12	11	2	-1	16	0.55	nt
ClC(Cl)(c1nnnn1-c1ccccc1)c1nnnn1-c1ccccc1	-1.2	-31	3	0	-4	-2.8*	0.06*
COC(=O)c1cc(NC(=O)c2cccc(C(F)(F)F)c2)c(=O)oc1C	0.14	6	4	-5	-7	0.49	nt
CC(C)CC1(C)N=C(c2ccccc2)C(=S)N1 (stereo unspecified)	1.5	4	-1	-12	-9	-3.2*	0.057*
Cc1ccc(OCCn2cc(Br)c(=O)[nH]c2=O)cc1	0.025	0	-7	-17	23	nt	nt
CN(C)/N=C1\CCS(=O)(=O)c2sccc21	0.035	-2	-6	1	-22	-0.2	nt
CCC(=O)Nc1ccc(NC(=S)NC(=O)c2cc3ccccc3o2)cc1	2	2	-11	nt	29	0.25	nt
COc1cc(CNc2ccc(N3CCCC3)cc2)cc(Cl)c1OC	0.24	-23	-2	2	-20	4*	0.074
CCCc1[nH]nc2c1C(c1ccoc1)C(C#N)=C(N)O2 (stereo unspecified)	-1.1	3	-4	-9	-5	-3.7*	0.052*
CCc1cc(/C(Cc2csc(C)n2)=N/O)c(O)cc1O	-0.77	3	4	-19	13	-3.3*	0.067*
CCc1c(C)nc2ncnn2c1N1CCC(C(=O)Nc2cccc(C(C)=O)c2)CC1	0.42	-4	0	-29	13	nt	?
O=[N+]([O-])c1ccc(CSc2nc3ccccc3o2)cc1	-0.087	5	0	-31	2	-0.29	nt
COc1cc(/C=C2/C(=O)CNC2=O)ccc1O	-0.12	0	-7	-6	-19	-2.9*	0.061*
Fc1ccc(-n2cc(-c3ccccc3)c3c(NN4CCOCC4)ncnc32)cc1	-0.6	-7	-15	-2	-18	-4.2*	0.048*
Cc1ccc2oc(=O)n(CCOc3ccccc3)c2c1	-0.55	2	0	-6	3	-3.5*	0.057*
Cc1ccc(SC/C(O)=C(\C#N)c2nc3ccccc3n2C)cc1	1.8	-12	-14	2	-14	nt	nt
O=C(Nc1nc2ccccc2s1)c1cccc(S(=O)(=O)N2CCc3ccccc32)c1	-0.98	nt	nt	nt	-37	nt	nt
Fc1ccc2[nH]c3c(N4CCN(c5ccccc5)CC4)ncnc3c2c1	0.095	4	-3	-25	5	-0.48	0.076
CN(C)C(/C=C/Nc1cccc(Br)c1)=C(C#N)C#N	-2.1	5	4	-12	12	0.007	nt
CCN1C(=O)c2cccc3c(S(=O)(=O)Nc4ccccc4)ccc1c23	-0.62	-18	6	-16	-8	nt	nt
O=[N+]([O-])c1cc(S(=O)(=O)NC2=NCCCCC2)ccc1NCC1CCCCC1	-0.2	-17	-1	-6	1	-7.6*	0.059*
COc1ccc(CNC(=O)COC(=O)c2cncc(Br)c2)cc1	-0.96	9	1	-2	13	0.073	0.077
COc1ccccc1NC(=O)Nc1ccccc1C(=O)NCCCN1CCOCC1	-0.5	nt	nt	-6	16	nt	nt
SMILES	Cl transport mod	Arbovirus inh	PKD1 inh	MDM2 E3 inh	m-calpain inh	ROMK primary	ROMK hit retest
O=C(/C=C/c1ccc([N+](=O)[O-])cc1)NCCSc1ccccc1	nt	5	-12	-8	57*	nt	?
C=CCSc1nnc(NC(=O)Cn2cnc3c2c(=O)n(C)c(=O)n3C)s1	-0.0069	5	-3	-8	9	0.73	nt
N#Cc1nc(-c2cccs2)oc1NCc1ccccc1	-1.6	-3	-1	-20	i	-3.6*	0.054*
Clc1ccc(C[n+]2cc(-c3ccccc3)n3c2CCCCC3)c(Cl)c1	-0.93	4	4	-20	36	nt	nt
O=C(c1cccc(C(=O)N(c2ccccn2)C2CCCCC2)c1)N(c1ccccn1)C1CCCCC1	0.021	0	-3	-4	-4	-0.4	nt
CCCc1nc(SCC(=O)N2CCCc3ccccc32)c2c(=O)n(C)c(=O)n(C)c2n1	-1.1	-47	-2	-4	62*	nt	0.057*
Cn1cnc([N+](=O)[O-])c1S(=O)(=O)c1ccc(Cl)cc1	-0.92	-33	-9	-19	-4	-4.8*	0.059*
N/C(=N\OC(=O)c1ccc(Cl)c(Cl)c1)c1ccccn1	0.64	-2	-6	-41	6	nt	nt
NC(=O)c1ccc(NC(=O)CCC(=O)N2CCN(S(=O)(=O)c3ccc(Cl)cc3)CC2)cc1	-0.56	nt	nt	-21	22	nt	nt
O=C(Cc1ccc(-n2cccc2)cc1)NCc1cccs1	nt	-4	-8	-10	-10	3.4*	?
CC1CCC2C(=O)N(c3ccc(Cc4ccncc4)cc3)C(=O)C2C1 (stereo unspecified)	0.39	6	0	-11	45	-3.1*	?
COc1cc(/C=C(/Sc2nnc(-c3ccc(F)cc3)o2)C(=O)O)ccc1OC(F)F	-0.76	8	-7	-6	-37	-11*	0.077
COc1cc(/C=N/Nc2nc(Nc3ccccc3)nc(N3CCOCC3)n2)ccc1OC(=O)c1ccco1	1.1	3	-4	-11	-112	0.72	nt
O=C(/C=C/c1ccc(F)cc1)c1cc(Br)ccc1O	nt	nt	nt	-74	-2	nt	nt
O=C(Nc1ccc(F)cc1)Nc1nnc(-c2ccncc2)s1	1.3	25	-3	-21	15	-2.1*	0.08
CC(=O)c1sc(NC(=O)c2cc(-c3ccccc3)nn2-c2ccccc2)nc1C	3.3	17	-15	1	19	1.1	nt
CCNc1oc(-c2cccc3ccccc23)nc1C#N	0.71	2	-3	-12	-439	nt	nt
COc1ccc(CCN2C(=O)CSC2=Nc2ccc(C)cc2C)cc1OC	-0.23	nt	nt	-4	2	0.037	nt
CC(C)c1ccccc1NC(=O)CC1(CC(=O)O)CCCC1	0.36	nt	nt	-13	3	nt	nt
CCOC(=O)C1=C(Cc2ccc(C)cc2)C(=O)c2ccccc2C1=O	0.01	1	9	-12	18	-5.1*	0.054*
COc1ccccc1Nc1nnc(C)c(=O)[nH]1	nt	7	0	8	-25	3*	0.077
CCOC(=O)C(NC(=O)c1ccccc1Cl)(Nc1ccc(C)c(C)c1)C(F)(F)F (stereo unspecified)	-0.066	16	-4	-16	8	-1.5	nt
CC(=O)N1CCc2cc(Br)cc(S(=O)(=O)NCc3ccccn3)c21	nt	-4	0	-11	0	-7.4*	0.085
CCCCn1c(=N)n(CC(O)COc2ccc(C)cc2)c2ccccc21 (stereo unspecified)	0.08	-28	-2	-19	-9	-7*	0.048*
